# Bioassay records: PubChem BioAssay, Johns Hopkins Ion Channel Center
# This is a sample that favours compounds with a hit; in the whole collection about 3.5% have one here.
# MrgX1 antag = blocks BAM8-22 activation of human MrgX1 receptor | Q96LB2 | MRGX1-HEK293 calcium flux, Fluo-4, BAM8-22 antagonism; hits give low values | B-score at 10 µM | 310,000 tested, 1.3% active | AID 588676;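 active = calcium-response B-score plate-corrected more than 3 library SD below zero, starting fluorescence within 5 deviations, no agonist response on first addition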;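 also: peak minus trough fluorescence over baseline after final BAM8-22 challenge near maximal dose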
# Target sequence (Q96LB2 whole entry, looked up): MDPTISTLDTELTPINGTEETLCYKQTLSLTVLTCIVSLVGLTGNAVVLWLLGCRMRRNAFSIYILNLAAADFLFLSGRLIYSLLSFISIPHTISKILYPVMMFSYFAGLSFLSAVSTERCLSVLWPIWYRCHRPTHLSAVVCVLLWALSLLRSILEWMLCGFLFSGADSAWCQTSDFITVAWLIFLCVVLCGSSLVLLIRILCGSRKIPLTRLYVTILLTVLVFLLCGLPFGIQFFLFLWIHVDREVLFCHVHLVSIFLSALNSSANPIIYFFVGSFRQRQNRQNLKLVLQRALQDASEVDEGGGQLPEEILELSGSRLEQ
# MrgX1 agonist = agonists of human MrgX1 receptor; Q96LB2; MrgX1-HEK293 cells, Fluo-4 calcium fluorescence, agonist mode; hits give high values; B-score at 10 µM; 310,000 tested, 0.44% active; AID 588627;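 active = calcium response B-score plate-corrected fluorescence ratio at least 3 library SD, with starting fluorescence B-score inside 5 SD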
#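 System – MrgX1-expressing HEK293 cells · Incubation – cells plated overnight, dye loaded 0.5 h 37 °C, 0.5 h room temperature · Technique – kinetic Fluo-4 NW fluorescence of intracellular calcium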
# RGS4 inh = inhibitors of human RGS4; AID 463165; HEK293 M3R/RGS4 inducible, Fluo-4 calcium flux; hits give high values; triggered by carbachol at its EC20; P49798; B-score at 10 µM; 310,000 tested, 0.45% active;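 active = B-score, a plate-corrected calcium signal, over three deviations above library mean, with baseline fluorescence within five deviations of library mean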;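 also: RGS4 expression induced by doxycycline in cells with stable M3 receptor; B-score is computed from the integrated fluorescence ratio over baseline after carbachol; higher B-score means a larger calcium signal and so more RGS4 inhibition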
# Target sequence (P49798 whole entry, looked up): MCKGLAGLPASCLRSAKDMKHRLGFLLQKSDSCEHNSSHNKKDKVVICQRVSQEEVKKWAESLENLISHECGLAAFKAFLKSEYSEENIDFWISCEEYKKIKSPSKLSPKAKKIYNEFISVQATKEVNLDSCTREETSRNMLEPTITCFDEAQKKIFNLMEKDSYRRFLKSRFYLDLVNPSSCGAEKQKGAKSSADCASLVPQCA
# MrgX1 allo act = allosterically activates human MrgX1 receptor signaling | Q96LB2 | B-score at 10 µM | 310,000 tested, 0.63% active | MrgX1-HEK293, Fluo-4 calcium flux, FDSS; hits give high values;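 active = plate-corrected calcium response at least 3 library SD above typical, normal starting fluorescence, not activating the receptor alone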;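 also: compound read alongside a low EC10 to EC30 dose of BAM8-22 agonist; peak minus trough fluorescence over baseline measured at the second addition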
# RGS4 pot = RGS4 potentiation or activation. HEK293 M3R/inducible RGS4, carbachol calcium flux Fluo4; hits give low values. B-score at 10 µM. 310,000 tested, 0.92% active. AID 463111;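 active = B-score of the integrated calcium signal more than 4 SD below the library mean, with starting fluorescence not abnormally high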;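 also: negative B-score means reduced calcium response which marks RGS4 activation or potentiation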
#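 System – HEK293 FlpIn-TREx cells, stable M3R, doxycycline-inducible RGS4 · Reagent – ECmax carbachol challenge · Times – compound preincubation 20 min at room temperature before agonist · Technique – Fluo4 fluorescence kinetic imaging of calcium · Measure – B score of integrated Fluo4 ratio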
# MrgX1 antag conf = confirmation of human MrgX1 receptor antagonists; shares compounds with MrgX1 antag; MrgX1-HEK293, BAM8-22 calcium flux, Fluo-4; hits give low values; remaining BAM8-22 calcium response % of control (hits give low values), % at 10 µM; 2,300 tested, 19% active;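 active = remaining agonist calcium response no higher than 100% minus 3 SD of agonist-only control wells, with starting fluorescence near control levels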;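 also: agonist BAM8-22 given at a near maximal EC90 to ECmax level; peak minus minimum fluorescence divided by baseline after agonist addition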
# HEK293 Ca flux = activity in parental HEK293 cells lacking MrgX1. shares compounds with MrgX1 antag. Fluo-4 calcium fluorescence, FDSS. fluorescence ratio F(max-min)/F0 at 10 µM. 4,000 tested, 2% active. AID 624111;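 active = duplicate-averaged calcium fluorescence ratio at least three times the standard deviation of buffer wells, a nonspecific response in parental cells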
# HEK293 Ca counter = MrgX1 allosteric activator counter-screen hit in parental HEK293 cells; AID 624114; shares compounds with MrgX1 antag; parental HEK293 calcium flux, Fluo-4 fluorescence ratio; hits give high values; fluorescence ratio F(max-min)/F0 at 10 µM; 4,000 tested, 0.4% active;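 active = calcium fluorescence ratio, averaged over duplicates, at least 3 SD of the buffer-well ratio, meaning a nonspecific response in receptor-free cells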;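 also: untransfected parental HEK293 lacking MrgX1 used as counterscreen for MrgX1 allosteric activators; fluorescence change taken during the second addition on a kinetic imager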
# HEK293 Ca cntr2 = counter-screen for MrgX1 activators: effect in parental HEK293 cells. shares compounds with MrgX1 antag. Fluo-4 calcium fluorescence (FDSS); hits give high values. fluorescence ratio F(max-min)/F0 at 10 µM. 4,000 tested, 8.7% active. AID 624115;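 active = calcium fluorescence ratio at least three times the spread of buffer wells, meaning a non-specific response in parental cells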
# Active calls of the source: *; i = inactive; . = not tested or not shown.
SMILES,MrgX1 antag,MrgX1 agonist,RGS4 inh,MrgX1 allo act,RGS4 pot,MrgX1 antag conf,HEK293 Ca flux,HEK293 Ca counter,HEK293 Ca cntr2
O=C(NCc1ccco1)Nc1ccc(Br)cc1,i,i,i,i,i,.,.,.,.
Cc1ccc(CNC(=O)c2ccc(N3CCC4(CC3)CC(c3ccccc3)=NO4)c([N+](=O)[O-])c2)cc1,i,i,i,i,i,.,.,.,.
CCCN(CCC)CCOc1cc(C)ccc1C(C)C,i,i,i,i,i,.,.,.,.
O=c1oc2c3c4c(cc2s1)CCCN4CCC3,i,i,i,i,i,.,.,.,.
CCCNC(=O)[C@@H]1CCCN1C(=O)[C@@H]1Cc2ccccc2CN1,i,i,i,i,i,.,.,.,.
CCCNC(=O)c1cccc(NC(=O)C(C)C)c1,-7.3*,i,i,i,i,i,i,i,48*
NCCCC[C@@H](C(=O)N1CCNCC1)n1cc(CN)nn1,-7.1*,i,.,i,.,i,i,i,i
c1ccc(-c2csc3ncnc(NCc4ccccn4)c23)cc1,-5.6*,i,i,i,i,i,i,i,i
O=C(NC(=S)NCC1CCCO1)c1ccco1 (stereo unspecified),-25*,i,i,i,i,i,i,i,i
CC1(C)CC(=O)C(C=Nc2cc(C(=O)c3ccccc3)ccc2N)=C(O)C1,-6.8*,i,i,i,i,73%*,i,i,i
Cc1ccc(CNc2nc3ccccc3n2C)o1,i,i,i,i,i,.,.,.,.
CCN(CC)C(=O)C1CC(=O)OC12CCCCC2 (stereo unspecified),i,i,i,i,i,.,.,.,.
COc1ccc(N2CC(O)=C(c3nc(-c4ccc(F)cc4)cs3)C2=N)cc1OC,-6.8*,i,i,i,i,i,i,i,i
O=C(O)Cn1nc(-c2ccccc2)cc1-c1ccccc1,-5.6*,i,i,i,i,i,i,i,i
CCCCN1CC[C@H]2C=CC[C@@H](C(=O)NCc3ccc(OC)cc3)[C@H]2C1=O,i,i,i,i,i,.,.,.,.
COc1cc(C(O)CO)ccc1O (stereo unspecified),i,i,.,i,.,.,.,.,.
CC1CC(C)CN(C(=S)Nc2ccc(SC(F)F)cc2)C1 (stereo unspecified),-5*,i,i,i,i,i,i,i,i
COc1cccc(COc2ccc3c(C)c(Cc4ccccc4)c(=O)oc3c2)c1,-6.3*,i,i,i,i,i,i,i,i
OCCNCCSc1nc(C2CCCCC2)n(-c2ccccc2Cl)n1,i,i,i,i,i,.,.,.,.
O=C(CSc1nc2ccccc2c(=O)n1-c1ccccc1)c1c[nH]c2ccccc12,-6*,i,i,i,i,i,i,i,i
O=C(Nc1nnc(SCC(=O)N2CCCC2)s1)C1CC(=O)N(c2ccc(F)cc2)C1 (stereo unspecified),i,i,i,i,i,.,.,.,.
Cc1sc2nc(SCC(=O)N3CCCCC3)[nH]c(=O)c2c1C,-7.3*,i,i,i,i,i,i,i,i
COC(=O)[C@@H](NC(=O)c1ccc2c(c1)S(=O)(=O)c1ccccc1C2=O)C(C)C,-4.7*,i,i,i,i,i,i,i,i
N/C(Cc1ccc(Cl)c(Cl)c1)=N\OC(=O)c1cccs1,i,i,i,i,i,.,.,.,.
CN(C)S(=O)(=O)c1ccc2c(c1)C(CC(=O)O)OC2=O (stereo unspecified),-4.5*,i,i,i,i,i,i,i,i
SMILES,MrgX1 antag,MrgX1 agonist,RGS4 inh,MrgX1 allo act,RGS4 pot,MrgX1 antag conf,HEK293 Ca flux,HEK293 Ca counter,HEK293 Ca cntr2
CC(C)Oc1ccc(C(=O)NCc2ccco2)cc1,-5.9*,i,i,i,i,i,i,i,i
Oc1cc2c(c(Cl)c1O)CCNCC2c1ccccc1 (stereo unspecified),i,i,i,i,i,.,.,.,.
COC(=O)CCCC(=O)N1CCC(CCC(=O)NC2CC2)CC1,i,i,i,i,i,.,.,.,.
O=C(NCCc1ccco1)C(=O)NCC1CCCN1S(=O)(=O)c1ccccc1 (stereo unspecified),-5.1*,i,i,i,-7.3*,i,i,i,i
Cc1occc1C(=O)Nc1cnn(CCCC(=O)O)c1,-4.9*,i,i,i,i,i,i,i,i
Cc1nc2scc(C)n2c(=O)c1S(=O)(=O)Nc1ccc(N2CCN(S(C)(=O)=O)CC2)cc1,i,i,i,i,i,.,.,.,.
CC(c1ccccc1C(O)(c1ccccc1)c1ccccc1)N(C)C (stereo unspecified),-5.4*,i,i,i,i,i,i,i,i
CC(CNC(=O)c1ccc(NC2=NC3CS(=O)(=O)CC3S2)cc1)c1ccccc1 (stereo unspecified),-5.2*,i,i,i,i,i,i,i,i
O=C(COC(=O)c1cnccn1)c1ccc(C2CCCCC2)cc1,i,i,i,i,i,.,.,.,.
O=C(N/N=C/c1ccc(O)cc1O)c1ccc(NC(=O)C2CCCCC2)cc1,i,i,i,i,i,.,.,.,.
COc1ccc(CCNc2nc(N3CCOCC3)nc(N3CCOCC3)n2)cc1OC,-5.9*,i,i,i,i,i,i,i,i
